According to paper PMC5503752 (Biophysical chemistry, 2017):
Where two headings read alike, the source gives them in different places. Each block holds one molecule with its values, some of them ahead of it.

Columns and labels:
[1] = biological target: rat NaV1.2 IQ motif (residues 1901-1927) in YFP-CFP biosensor; assay: CaM titrations of NaV1.2IQ YFP-CFP FRET biosensor; assay type: binding; settings: for Kd: read-out: Kd, apo CaM, apo (no CaCl2), pH 7.4, 22 °C, calculated from average ΔG
In short: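 Rat NaV1.2 residues 1901–1927 inserted between YFP and CFP, expressed in BL21(DE3) (IPTG, 40 h, 18 °C), used as clarified lysate. Biosensor at 0.5 nM (apo) to 5 nM (Ca2+). Titrant: paramecium-sequence CaM or its domains.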

[2] = system: sites III and IV of CaM bound to the NaV1.2 IQ motif; assay: Simulation of calcium binding to CaM bound to the NaV1.2 IQ motif
In short: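 Calcium binding to sites III and IV of IQ-bound CaM was simulated by thermodynamic linkage. Inputs were earlier-measured calcium-binding energies of CaM alone (ΔG1 −7.76, ΔG2 −15.92 kcal/mol) and the apo-versus-Ca2+ difference in IQ binding. The simulation used a total free energy of −13.99 kcal/mol and the same cooperativity as free CaM.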

NaV1.5 DIII-DIV linker = settings: cited from earlier work
CaM = settings: absence of IQ motif; same conditions as this study; cited from earlier work
[3] = system: CaM bound to NaV1.2 IQ motif; settings: cited from earlier work
NaV1.2IQ biosensor = assay type: binding, rat; settings: for fractional decrease/change in YFP intensity of biosensor, apo: [CaM]:[biosensor] = 10^3:1, biosensor 4 nM, excitation 430 nm, YFP 525 nm
In short: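 Steady-state emission spectra were recorded with 430 nm excitation, showing CFP at 475 nm and YFP at 525 nm. Samples were biosensor alone or with >10^3-fold excess apo or Ca2+-saturated CaM, CaMN or CaMC, in titration buffer at pH 7.4 and 22 °C. Spectra were buffer-subtracted, dilution-corrected and normalized to free-biosensor intensity at 525 nm. Fractional YFP decrease was taken at λmax.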

[4] = system: IQ motifs of NaV1.2, 1.5, and 1.6; settings: cited from earlier work
NaV1.2 IQ motif = system: NaV1.2 IQ motif; design: species or system rat; settings: free [CaM] 50–100 nM (estimated)
In short: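 Single-site fractional saturation isotherms of the IQ motif by apo or calcium-saturated CaM were simulated from the single-site binding equation. Input was the free energies measured by biosensor titration.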

rat Nav1.2IQp = settings: thermodynamic linkage analysis; cited from earlier work
ryanodine receptor RyR1 = settings: cited from earlier work
CaV1.2 IQ motif = settings: cited from earlier work

Kd [1]: 11.6 nM
calcium-saturated CaMC bound to NaV1.2-IQ ([2]; neuronal intracellular Ca^2+ range centered on 10 03BCM, simulation, Fig. 7B): 50–75%
Molecule: C-domain of CaM [CaMC]
affinity of CaMC for NaV1.5 DIII-DIV linker (NaV1.5 DIII-DIV linker): micromolar affinity

total free energy of calcium binding to sites III and IV of CaM bound to NaV1.2 IQ motif ([2]; simulation for illustration, same cooperativity as CaM alone): -13.99 kcal/mol
Molecule: [Ca+2] [calcium]
ΔG1 (printed AG1) of calcium binding to CaM alone (CaM): -7.76 kcal/mol
ΔG2 of calcium binding to CaM alone (CaM): -15.92 kcal/mol
calcium equivalents (ions per CaM) required for saturation ([3]; CaM bound to NaV1.2 IQ motif, NMR titration): 4
calcium-binding affinity of sites III and IV (CaMC) in CaM-IQp complex [3]: diminished

binding to NaV1.2IQ biosensor, in words ([1]; CaMN, apo and 1 mM calcium): negligible binding
Molecule: N-domain of CaM [CaMN]
deflection in fluorescence intensity relative to that seen at 50 nM CaMC (NaV1.2IQ biosensor; 50 pM CaMN (so in the source) vs 50 nM CaMC): less than 1%
fractional decrease/change in YFP intensity of biosensor, apo (NaV1.2IQ biosensor): ~ 1%
binding of CaMN to NaV IQ motifs ([4]; NaV1.2, 1.5 and 1.6 IQ motifs): undetectable or very weak binding

ratio of Kd, (Ca^2+)4-CaM over apo CaM (higher, weaker) ([1]; (Ca^2+)4-CaM vs apo CaM): ~ 30 fold
Kd [1]: 3.2 nM
predicted occupancy of IQ motif by (Ca^2+)4-CaM at high calcium ([2]; 10 03BCM free calcium): ~ 68%
predicted occupancy of NaV1.2 IQ motif, (Ca^2+)4-CaM (NaV1.2 IQ motif): 37–54%
predicted occupancy of NaV1.2 IQ motif, apo CaM (NaV1.2 IQ motif): 94–97%
Molecule: Calmodulin [CaM]
fractional decrease/change in YFP intensity of biosensor, apo (NaV1.2IQ biosensor): 36%
relative affinity of apo vs calcium-saturated CaM for rat Nav1.2IQp (rat Nav1.2IQp): binds more favorably than calcium-saturated CaM
affinity for apo CaM relative to (Ca^2+)4-CaM, NaV IQ motifs [4]: higher affinity for apo CaM than (Ca^2+)4-CaM
effect on RyR1 (ryanodine receptor RyR1; listed as apo CaM): activated
effect on RyR1 (ryanodine receptor RyR1; listed as calcium-saturated CaM): inhibited
affinity of (Ca^2+)4-CaM relative to apo CaM for CaV1.2 IQ motif (CaV1.2 IQ motif): higher affinity for (Ca^2+)4-CaM than apo CaM
